LANA-nucl inh: inhibitors of KSHV LANA-nucleosome binding, primary screen, biochemical, fluorescence polarization, FITC-LANA1-23, chicken nucleosomes | z-score (concentration not given with the values) | FITC-LANA1-23 / chicken nucleosome fluorescence polarization; stronger effect = lower value | 51,000 tested, 0.3% active;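 active = both repeat wells score below -2 in polarization z-score versus plate sample wells, excluding overly bright wells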
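System – purified chicken nucleosomes with FITC-labelled LANA N-terminal peptide (1-23) · Amount – 240 nM purified chicken nucleosomes (480 nM peptide binding sites), final · Also added – 50 nM FITC-LANA1-23 probe · Medium – TEN-BT buffer, pH 7.5 · Incubation – compound with peptide–nucleosome mix 10–45 min at room temperature · Detection – fluorescence polarization, ex 480 nm, em 535 nm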
BasE inh: BasE siderophore enzyme inhibitors, primary screen, biochemical, Acinetobacter baumannii ATCC 17978, fluorescence polarization; purified BasE, fluorescence polarization binding displacement; inhibition, % (test concentration not listed); 84,000 tested, 0.1% active; AID 485350, 2010; in the data active = inhibition above about 25%, passing the limit was not always enough;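 also: 0% = negative plate control signal and 100% = positive plate control signal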
* hit, by the source's call; . = no result shown; ! = repeats disagree. A selection: hits, their analogues and other compounds. The true share with any hit is near 0.3%.

SMILES	LANA-nucl inh	BasE inh
CC(=O)[C@]1(O)Cc2c(O)c3c(c(O)c2[C@@H](O[C@H]2C[C@H](N)[C@H](O)[C@H](C)O2)C1)C(=O)c1ccccc1C3=O	-10*!	.
Cc1cc(NCCN(C)C)c2ccccc2n1	-2.2*	3
O=C(c1ccccc1)N(Cc1nc(-c2ccccc2)no1)C1CCCCC1	-1.8	2
Cc1cc(=O)n2nc(N(C)CC(=O)NC3CCCc4ccccc43)sc2n1 (centres undefined)	-2.3*	-1
O=C1CC(=O)c2ccc3c4c(ccc1c24)C(=O)CC3=O	-0.28	27*
Cc1cc(=O)[nH]c(SCC(=O)c2cccs2)n1	.	1
S=C1NCN(CC2CCCO2)CN1 (centres undefined)	0.19	1
O=C1CCC(C(=O)OCN2C(=O)c3ccccc3C2=O)=NN1	.	1
N#CC(C(=O)Nc1ccc(Cl)c(Cl)c1)=C1Nc2ccccc2N1	0.55	1
CCOC(=O)c1c(C)n(C)c2ccc(O)cc12	-0.1	0
CCCN(CC(=O)Nc1ccc(S(N)(=O)=O)cc1)C(C)C(=O)Nc1cccc(Cl)c1 (centres undefined)	.	0
O=C(Nc1ccccc1)N(Cc1nc(-c2ccccc2)no1)C1CCCCC1	-2.1*	2
COc1ccc(CCNC(=O)Cn2cnc3c(nnn3Cc3ccc(F)cc3)c2=O)cc1OC	-0.91	-1
CC(=O)NN1C(=O)c2cccc3c(N(C)C)ccc(c23)C1=O	.	32*
CC(C)(C)N/N=C/c1ccc(O)c(O)c1O	.	5
O=C(Cc1nncn1-c1ccccc1)c1ccc(O)cc1O	.	33*
COc1ccc(CCNC(=O)/C(C#N)=C/c2ccc[nH]2)cc1OC	-0.77	0
CN(CC(=O)NC1=NCCS1)S(=O)(=O)c1ccc(Cl)cc1	.	-1
O=C(Nc1ccccc1)c1cccnc1	.	12
C=CCNC(=O)c1ccc2c(c1)NC(=O)C(C)N2 (centres undefined)	0.092	-1
O=C(/C=C/c1ccccc1)Nc1cccnc1	.	36*
COc1cccc(C(=O)NCCc2cc3ccc(OC)cc3[nH]c2=O)c1	0.27	-6
CN(Cc1ccccc1)C1CCN(CCc2ccccc2)CC1	-0.043	-2
O=C(NCC1OCCc2ccccc21)C1OCCc2ccccc21 (centres undefined)	-0.3	0
Cc1nn(C)c(C)c1S(=O)(=O)N(CC(=O)N1CCn2c1nc1ccccc12)c1ccc(C(C)C)cc1	-0.58	-2
SMILES	LANA-nucl inh	BasE inh
COC(=O)c1ccc([C@@H]2Nc3c(C)cccc3[C@@H]3C=CC[C@@H]32)cc1	.	-1
O=C1c2cccc3c(N4CCCCC4)ccc(c23)C(=O)N1c1ccccn1	-6.2*	18
O=C(CSCc1ccccc1)Nc1cc(=O)[nH]c(=O)[nH]1	-0.53	1
CCC(=O)c1cn(CC(N)=O)c2ccccc12	-0.2	5
CCc1c(CSC(=N)N)csc1C	-0.085	-4
O=C(Nc1cccc(-c2nn[nH]n2)c1)c1cccc(C(F)(F)F)c1	-0.21	0
FC(F)(F)c1ccccc1NNC(=S)NCC1CCCO1 (centres undefined)	.	2
COc1ccc(-c2csc(/C(C#N)=C(\O)CSc3nnc(-c4ccccc4F)n3C3CC3)n2)cc1OC	.	-2
CC(C)(C)OC(=O)N1CC=C2C(C1)C(c1cccc(F)c1)C(C#N)=C(N)C2(C#N)C#N (centres undefined)	1.8	-12
O=C1NC(c2ccc(F)cc2)(C(F)(F)F)C(=O)N1Cc1ccco1 (centres undefined)	-0.98	2
O=c1c2nnn(-c3cccc(Cl)c3)c2ncn1C/C=C/c1ccccc1	-0.52	1
O=c1ccc2cc3c4c(c2o1)CCCN4CCC3	-5.2*	17
CCSC1=NC2(CCCCC2)Nc2ccccc21	.	0
O=C(O)c1cc(-c2ccccc2)nc2c1cnn2Cc1ccncc1	.	99*
CNC(=O)c1ccsc1NC(=O)c1ccc(F)cc1	0.96	0
C#CCNC(=O)c1cc(=O)[nH]c2ccccc12	.	0
Cn1nc(-c2ccc(F)cc2)nc2c(=O)n(C)c(=O)nc1-2	-4.8*	36
N#C/C(=C/c1ccc(O)c(O)c1)C(=O)OC/C=C/c1ccccc1	1.3	0
COc1ccc(-c2csc(/C(C#N)=C(\O)CSc3nccn3C)n2)cc1OC	.	31*
COc1cccc2c1C(=O)c1c(O)c3c(c(O)c1C2=O)C[C@@](O)(C(C)=O)C[C@@H]3O[C@H]1C[C@H](N)[C@H](O)[C@H](C)O1	-8.3*	.
N#CCCn1cc(C(=O)CSc2ccccn2)c2ccccc21	.	32*
O=C1CCCC2=C1C(c1cccc(Br)c1)Nc1ccccc1N2 (centres undefined)	.	-2
O=C(CSC1=NNC(c2ccccn2)S1)Nc1cccc(Cl)c1 (centres undefined)	-2.1*	2
COc1cccc(C(=O)N2CCN(c3ccccc3)CC2)c1	.	3
CC(Oc1ccc(Cl)cc1)C(=O)NCc1ccco1 (centres undefined)	2.5	-4
SMILES	LANA-nucl inh	BasE inh
COC(=O)C1CCCN(C(=O)C2CCCN2S(=O)(=O)c2cccc3nsnc23)C1 (centres undefined)	.	3
O=C(CCN1C(=O)/C(=C\C=C\c2ccco2)SC1=S)Nc1ccc(C(=O)O)c(O)c1	-0.23	33*
C/C(=N\NC(=O)c1ccc(O)cc1)c1ccc(S(=O)(=O)NCc2ccco2)cc1	.	29*
CCOC(=O)c1ccc(-c2ccc(/C=C(\C#N)C(=O)NCc3cccs3)o2)cc1	0.51	-1
COc1ccc(-c2cc(-c3ccco3)nn2-c2nc(-c3ccc(Cl)cc3)cs2)cc1	.	-1
CC(c1ccccc1)n1cnc2c1C(=O)c1ccccc1C2=O (centres undefined)	.	1
CCOC(=O)Cn1c2[n+](c3ccccc31)CC(O)CS2 (centres undefined)	-0.43	0
O=C1CC(c2ccccc2O)=NN1	.	27*
Cn1c(CCNC(=O)c2cnc(N3CCOCC3)nc2)nc2ccccc21	1.4	-1
COc1ccc(N/N=C(\C#N)C(=O)Nc2ccccc2C(=O)O)cc1Cl	.	80*
O=C(O)c1ccccc1C(=O)c1ccc2c(c1)OCCO2	.	1
Cc1ccc(OCC(=O)NC2CCC(C)CC2)cc1C (centres undefined)	.	1
NC(=O)CC12CC3CC(C1)CC(CC(N)=O)(C3)C2	1.3	57*

Source: PubChem BioAssay
